Results as given in ChEMBL document CHEMBL1151805, “Effect of guggulsterone and cembranoids of Commiphora mukul on pancreatic phospholipase A(2): role in hypocholesterolemia” (J Nat Prod, 2009).
pKd: −log10 of the molar value. Active and inactive are the calls of the source. No cut-off for these calls is given here.

Columns and labels:
Phospholipase A2 [1] = molecular target: T1, Phospholipase A2 (Homo sapiens, UniProt P04054); assay: Reduction in human pancreatic recombinant 1B PLA2 activity expressed in Escherichia coli assessed as hydrolysis of cholate-activated 1,2-dimyristoyl-sn-3-glycerophosphocholine vesicles
Target sequence in this assay (P04054 23-148 limits assumed): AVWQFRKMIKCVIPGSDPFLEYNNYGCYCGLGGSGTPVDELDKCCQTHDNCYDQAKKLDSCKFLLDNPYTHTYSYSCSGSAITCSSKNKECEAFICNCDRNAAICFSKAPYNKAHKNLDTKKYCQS

Phospholipase A2 [2] = molecular target: T1, Phospholipase A2; assay: Increase in human pancreatic recombinant 1B PLA2 activity expressed in Escherichia coli assessed as hydrolysis rate of 1,2-dimyristoyl-sn-3-glycerophosphocholine vesicles in absence of cholate
Method in brief: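 pH-stat titration of hydrolysis of sonicated 1 mM DMPC vesicles, started with 2 to 10 pM hPLA2, titrated with 1 mM 2-aminopropanediol base. Buffer was 5 mM CaCl2, 1 mM NaCl, 0.1 mM EDTA, pH 8.0, 24 ± 0.1 °C, under nitrogen. Test compound was present at 0.03 or 0.007 MF.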
Target sequence in this assay (P04054 23-148 limits assumed): as above

Phospholipase A2 [3] = molecular target: T1, Phospholipase A2; assay: Apparent inhibition of human pancreatic recombinant 1B PLA2 expressed in Escherichia coli assessed as hydrolysis rate of 1,2-dimyristoyl-sn-3-glycerophosphocholine vesicles in presence of cholate
Target sequence in this assay (P04054 23-148 limits assumed): as above

Phospholipase A2 [4] = molecular target: T1, Phospholipase A2; assay: Binding affinity to human pancreatic recombinant 1B PLA2 expressed in Escherichia coli at 100 uM by saturation transfer difference NMR spectroscopy
Target sequence in this assay (P04054 23-148 limits assumed): as above

Sus scrofa = species: Sus scrofa; assay: Binding affinity to pig PLA2 at 100 uM by saturation transfer difference NMR spectroscopy
Method in brief: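 STD NMR at 15 °C in 20 mM bicarbonate in D2O, pH 7.5, with 100 µM ligand and 7 µM pig pancreatic PLA2. Difference of on- and off-resonance irradiation by phase cycling, coadded from 6144 scans.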

Phospholipase A2 [5] = molecular target: T1, Phospholipase A2; assay: Binding affinity to human pancreatic recombinant 1B PLA2 expressed in Escherichia coli by resonance energy transfer assay in presence of trimethyl-ammonium-diphenylhexatriene
Method in brief: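 Aqueous-phase binding measured as bile-salt quenching of the resonance energy transfer signal from the hPLA2–trimethyl-ammonium-diphenylhexatriene complex. Kd was derived from the quenching.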
Target sequence in this assay (P04054 whole entry): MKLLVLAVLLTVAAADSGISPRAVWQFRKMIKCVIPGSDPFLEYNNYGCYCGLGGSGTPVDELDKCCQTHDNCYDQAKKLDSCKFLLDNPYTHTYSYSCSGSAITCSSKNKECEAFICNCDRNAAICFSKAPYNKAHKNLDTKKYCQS

Phospholipase A2 [6] = molecular target: T1, Phospholipase A2
Target sequence in this assay (P04054 23-148 limits assumed): as the sequence (P04054 23-148 limits assumed) above

SMILES	Activity (Phospholipase A2 [1])	Activity (Phospholipase A2 [2])	Ki(app) (mole fraction) (Phospholipase A2 [3])	Activity (Phospholipase A2 [4])	Activity (Sus scrofa)	pKd (Phospholipase A2 [5])	Ki(app) (mole fraction) (Phospholipase A2 [6])
CC1=C\C/C=C(\C)CC/C=C(\C)CC[C@](O)(C(C)C)/C=C\1	Dose-dependent effect	inactive	0.00325				
C[C@H](CCC(=O)NCCS(=O)(=O)O)[C@H]1CC[C@H]2[C@@H]3CC[C@@H]4C[C@H](O)CC[C@]4(C)[C@H]3C[C@H](O)[C@]12C				Active			
C[C@H](CCC(=O)O)[C@H]1CC[C@H]2[C@@H]3[C@H](O)C[C@@H]4C[C@H](O)CC[C@]4(C)[C@H]3CC[C@]12C				Active	Active		
C[C@H](CCC(=O)O)[C@H]1CC[C@H]2[C@@H]3[C@H](O)C[C@@H]4C[C@H](O)CC[C@]4(C)[C@H]3C[C@H](O)[C@]12C [CHOLIC ACID]				Active	Active	< 3.82	
C[C@H](CCC(=O)NCCS(=O)(=O)O)[C@H]1CC[C@H]2[C@@H]3[C@@H](O)C[C@@H]4C[C@H](O)CC[C@]4(C)[C@H]3CC[C@]12C [TAURURSODIOL]	Dose-dependent effect		0.000306			5.00	0.005
